The target of data set [1] is T1, Prostaglandin G/H synthase 1 (Ovis aries, UniProt P05979).
T1 sequence (P05979 whole entry): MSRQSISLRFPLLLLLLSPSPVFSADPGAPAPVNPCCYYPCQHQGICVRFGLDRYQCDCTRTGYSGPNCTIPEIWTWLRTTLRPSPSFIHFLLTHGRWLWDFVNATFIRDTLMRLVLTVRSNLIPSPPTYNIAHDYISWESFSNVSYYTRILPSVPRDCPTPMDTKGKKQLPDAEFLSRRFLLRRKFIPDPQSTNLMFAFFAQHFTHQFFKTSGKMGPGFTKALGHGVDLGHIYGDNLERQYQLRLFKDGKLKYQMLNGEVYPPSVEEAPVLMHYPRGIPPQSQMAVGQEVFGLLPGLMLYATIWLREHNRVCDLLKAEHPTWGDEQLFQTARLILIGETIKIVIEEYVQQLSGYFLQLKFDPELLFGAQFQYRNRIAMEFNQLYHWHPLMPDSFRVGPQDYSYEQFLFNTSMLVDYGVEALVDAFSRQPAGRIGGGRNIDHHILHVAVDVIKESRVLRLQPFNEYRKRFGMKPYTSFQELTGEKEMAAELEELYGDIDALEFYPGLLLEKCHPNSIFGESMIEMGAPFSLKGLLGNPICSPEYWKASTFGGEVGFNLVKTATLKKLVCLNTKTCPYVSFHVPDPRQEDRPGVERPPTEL
As to the kind of experiment: Inhibition of ovine COX1 by colorimetric assay. The procedure, abridged: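 Colorimetric ovine COX inhibitor screening kit, run per the supplier's protocol. Each experiment was done at least four times and reported as mean ± SEM.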

The target in data set [2] is ATP-dependent translocase ABCB1 (Homo sapiens, UniProt P08183). As to the kind of experiment: Inhibition of human recombinant P-glycoprotein after 40 mins by Pgp-Glo assay. An outline of the steps: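 Recombinant human P-gp membranes were incubated with test compound (dilution series, 0.781–200 μM) and 5 mM MgATP at 37 °C for 40 min. ATP detection buffer was added and luminescence developed at room temperature for 20 min. IC50 was fitted to concentration–luminescence data by nonlinear least squares.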

Data set [3] concerns the target Multidrug resistance-associated protein 1 (Homo sapiens, UniProt P33527). Briefly: Inhibition of human MRP1 in human T98G cells assessed as potentiation of doxorubicin induced cytotoxicity at 50 uM pre-incubated for 2 hrs before doxorubicin addition and measured 4 days after doxorubicin exposure by MTT assay relative to untreated control. In kind it is cell-based. The note with it: 96 h.

Data set [4] has as its system T98G. Briefly: Cytotoxicity against human T98G cells assessed as inhibition of cell growth at 1 uM by MTT assay. It is filed as functional. The following applies: read-out: GI.

Where “and” joins values, the source holds several entries; their conditions need not be identical. Identical values can stand only once.

Chain of Multidrug resistance-associated protein 1 (P33527 whole entry): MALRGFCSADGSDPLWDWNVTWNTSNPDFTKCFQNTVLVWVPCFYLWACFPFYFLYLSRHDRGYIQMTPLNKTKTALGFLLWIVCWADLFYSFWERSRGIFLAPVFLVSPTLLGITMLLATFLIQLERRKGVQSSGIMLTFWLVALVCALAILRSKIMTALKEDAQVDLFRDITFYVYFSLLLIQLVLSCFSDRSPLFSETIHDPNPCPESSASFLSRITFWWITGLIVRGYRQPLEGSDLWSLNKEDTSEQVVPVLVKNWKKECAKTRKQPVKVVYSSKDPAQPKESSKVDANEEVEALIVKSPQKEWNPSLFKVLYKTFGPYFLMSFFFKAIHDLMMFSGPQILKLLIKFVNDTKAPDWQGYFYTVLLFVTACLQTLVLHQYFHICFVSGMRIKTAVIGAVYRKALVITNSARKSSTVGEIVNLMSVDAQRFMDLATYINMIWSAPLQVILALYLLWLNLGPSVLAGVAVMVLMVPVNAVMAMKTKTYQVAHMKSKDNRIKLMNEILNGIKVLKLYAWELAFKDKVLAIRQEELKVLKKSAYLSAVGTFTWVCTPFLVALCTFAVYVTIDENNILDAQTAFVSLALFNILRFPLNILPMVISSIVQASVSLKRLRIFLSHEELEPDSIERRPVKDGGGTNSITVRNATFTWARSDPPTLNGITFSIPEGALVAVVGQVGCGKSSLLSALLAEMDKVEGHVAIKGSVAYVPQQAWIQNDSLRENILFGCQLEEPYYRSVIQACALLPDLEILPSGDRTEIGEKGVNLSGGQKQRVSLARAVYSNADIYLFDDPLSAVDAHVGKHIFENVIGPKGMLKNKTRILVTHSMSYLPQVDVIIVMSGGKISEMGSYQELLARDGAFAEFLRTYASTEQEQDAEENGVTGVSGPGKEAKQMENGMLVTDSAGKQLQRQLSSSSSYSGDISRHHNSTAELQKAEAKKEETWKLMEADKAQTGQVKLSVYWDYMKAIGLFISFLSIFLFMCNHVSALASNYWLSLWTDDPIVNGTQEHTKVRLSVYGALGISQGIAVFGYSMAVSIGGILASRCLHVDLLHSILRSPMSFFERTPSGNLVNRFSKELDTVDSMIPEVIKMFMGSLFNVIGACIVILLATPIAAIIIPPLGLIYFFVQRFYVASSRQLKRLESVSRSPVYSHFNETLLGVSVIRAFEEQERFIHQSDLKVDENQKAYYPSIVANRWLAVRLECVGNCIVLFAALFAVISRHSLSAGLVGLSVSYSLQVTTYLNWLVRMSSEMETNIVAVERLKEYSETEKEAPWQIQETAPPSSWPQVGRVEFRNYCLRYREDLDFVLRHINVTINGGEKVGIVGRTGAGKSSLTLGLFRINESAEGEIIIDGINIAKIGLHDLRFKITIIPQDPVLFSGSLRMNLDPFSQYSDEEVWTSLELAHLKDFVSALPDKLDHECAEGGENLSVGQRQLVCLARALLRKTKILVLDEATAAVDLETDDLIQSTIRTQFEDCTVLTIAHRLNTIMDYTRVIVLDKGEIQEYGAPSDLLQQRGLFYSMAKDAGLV
Chain of ATP-dependent translocase ABCB1 (P08183 whole entry): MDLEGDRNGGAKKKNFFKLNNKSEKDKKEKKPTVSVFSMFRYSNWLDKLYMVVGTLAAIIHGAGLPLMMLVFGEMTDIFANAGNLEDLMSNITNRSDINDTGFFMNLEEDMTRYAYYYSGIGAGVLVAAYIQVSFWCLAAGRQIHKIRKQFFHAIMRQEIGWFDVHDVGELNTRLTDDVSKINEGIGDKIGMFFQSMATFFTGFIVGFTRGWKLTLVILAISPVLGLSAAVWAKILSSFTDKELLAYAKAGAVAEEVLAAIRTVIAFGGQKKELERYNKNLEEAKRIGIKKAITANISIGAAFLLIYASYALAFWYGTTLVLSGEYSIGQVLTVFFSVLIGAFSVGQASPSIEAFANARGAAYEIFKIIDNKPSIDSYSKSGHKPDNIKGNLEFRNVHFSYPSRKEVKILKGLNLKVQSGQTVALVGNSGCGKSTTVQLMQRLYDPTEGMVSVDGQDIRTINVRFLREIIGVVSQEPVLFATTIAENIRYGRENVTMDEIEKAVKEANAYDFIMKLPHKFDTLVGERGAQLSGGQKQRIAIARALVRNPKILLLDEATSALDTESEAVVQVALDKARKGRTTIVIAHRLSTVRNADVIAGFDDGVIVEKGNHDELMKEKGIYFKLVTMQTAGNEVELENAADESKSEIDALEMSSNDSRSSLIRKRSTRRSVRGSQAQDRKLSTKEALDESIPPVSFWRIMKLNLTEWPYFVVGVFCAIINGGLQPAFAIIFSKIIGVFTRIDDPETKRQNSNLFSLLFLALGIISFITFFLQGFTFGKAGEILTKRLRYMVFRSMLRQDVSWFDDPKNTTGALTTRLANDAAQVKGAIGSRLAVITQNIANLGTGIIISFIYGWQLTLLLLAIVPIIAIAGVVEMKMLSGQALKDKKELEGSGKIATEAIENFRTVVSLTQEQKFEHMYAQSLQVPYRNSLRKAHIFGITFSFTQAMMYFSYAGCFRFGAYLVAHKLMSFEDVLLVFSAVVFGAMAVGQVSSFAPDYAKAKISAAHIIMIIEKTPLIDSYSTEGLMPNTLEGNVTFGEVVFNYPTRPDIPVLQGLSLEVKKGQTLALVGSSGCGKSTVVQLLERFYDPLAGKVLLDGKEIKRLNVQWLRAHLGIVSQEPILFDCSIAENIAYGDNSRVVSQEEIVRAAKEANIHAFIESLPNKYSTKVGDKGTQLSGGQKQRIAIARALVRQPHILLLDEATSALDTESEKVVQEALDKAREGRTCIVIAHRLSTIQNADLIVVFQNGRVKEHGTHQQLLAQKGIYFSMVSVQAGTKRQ

With `Cc1c(CC(=O)O)c2ccccc2n1C(=O)c1ccc(Cl)cc1`, the half-inhibitory concentration (IC50) in data set [1] turned out to be 0.01 µM; in data set [2], 20 µM.

Turning to `CCc1c(CC(=O)O)c2ccccc2n1C(=O)c1ccc(Cl)cc1`, in data set [3], the “inhibition (INH)” value was “Active”. Moreover, the IC50 was more than 400 µM in data set [1] and 20 µM in data set [2].

In the case of `O=C(O)Cc1c(-c2ccccc2)n(C(=O)c2ccc(Cl)cc2)c2ccccc12`, in data set [3], the “inhibition (INH)” value was “Active”. The half-inhibitory concentration (IC50) was more than 400 µM in data set [1] and 18 µM in data set [2].

For `COc1cccc2c(CC(=O)O)c(C)n(C(=O)c3ccc(Cl)cc3)c12`, in data set [3], the “inhibition (INH)” value is listed as “Active”. Moreover, the concentration for half-maximal inhibition (IC50) in data set [1] was more than 400 µM; in data set [2], 15 µM.

In the case of `COc1ccc2c(CC(=O)O)c(C)n(C(=O)c3ccc(Cl)cc3)c2c1`, the IC50 in data set [1] is more than 200 µM; in data set [2] it was 9.8 µM.

Take `CCc1cccc2c(CC(=O)O)cn(C(=O)c3ccc(Cl)cc3)c12`: the “inhibition (INH)” value in data set [3] is “Not Active”. For the same molecule, the IC50 in data set [1] was more than 400 µM; in data set [2], 17 µM.

With `COc1cccc2c1C(=O)c1c(O)c3c(c(O)c1C2=O)C[C@@](O)(C(=O)CO)C[C@@H]3O[C@H]1C[C@H](N)[C@H](O)[C@H](C)O1` [DOXORUBICIN], the inhibition of growth at 1 µM in data set [4] was 40%.

Consider `COc1ccc2c(c1)c(CC(=O)O)c(C)n2C(=O)c1ccc(Cl)cc1` [INDOMETHACIN], for which the concentration for half-maximal inhibition (IC50) in data set [2] was 32 µM and 28 µM.
